Bioassay records as filed in PubChem BioAssay.
KCNK3 inh: human KCNK3 channel inhibitors, primary screen, CHO cells, FluxOR thallium flux, B-score | FluxOR fluorescence; active compounds read low | B-score at 10 µM | Potassium channel subfamily K member 3 (Homo sapiens), O14649 | hit rate 0.84% among 340,000 | AID 602410, 2012;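 active = B-score under library mean minus 4 SD, starting fluorescence ratio at most library mean plus 5 SD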;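 also: more negative B-score means stronger inhibition of thallium flux through KCNK3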
Kir21 block: inhibitors of mouse Kir2.1 inward-rectifier potassium channel | hit rate 0.85% among 310,000 | Inward rectifier potassium channel 2 (Mus musculus), P35561 | B-score at 10 µM | HEK293-Kir2.1, FluxOR thallium flux fluorescence; active compounds read low;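 active = fluorescence ratio B-score at or below minus 3 SD of library scores, with starting-brightness B-score within 2 SD, cut at about -4.2 in these data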;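 also: channel flux triggered by added potassium and thallium sulfate stimulus; B-score of peak minus minimum fluorescence over baseline after thallium stimulus; more negative B-score means stronger Kir2.1 block with less thallium influx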
KCNK9 inh: KCNK9 potassium channel inhibitors, primary screen, HEK293 cells, thallium flux; Potassium channel subfamily K member 9 (Homo sapiens), Q9NPC2; FluxOR thallium flux fluorescence; active compounds read low; B-score at 10 µM; hit rate 1.2% among 310,000; AID 488922, 2010;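 active = ratio B-score over 3 SD below the library mean, with starting fluorescence within 5 SD of its mean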;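 also: negative B-score means less thallium flux so channel inhibition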
Target sequence (Q9NPC2 whole entry, looked up): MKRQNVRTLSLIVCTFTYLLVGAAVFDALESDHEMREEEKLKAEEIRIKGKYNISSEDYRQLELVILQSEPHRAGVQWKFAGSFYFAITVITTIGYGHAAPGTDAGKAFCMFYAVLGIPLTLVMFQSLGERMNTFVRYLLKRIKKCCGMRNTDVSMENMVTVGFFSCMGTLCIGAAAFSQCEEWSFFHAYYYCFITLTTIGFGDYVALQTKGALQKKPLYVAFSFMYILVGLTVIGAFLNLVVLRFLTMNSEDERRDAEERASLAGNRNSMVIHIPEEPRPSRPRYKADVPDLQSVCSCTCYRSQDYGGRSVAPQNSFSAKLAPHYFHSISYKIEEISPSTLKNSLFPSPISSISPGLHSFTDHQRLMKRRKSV
KCNQ1 act: potentiators or activators of KCNQ1 channel, primary screen, cell-based, thallium flux, high-throughput | Potassium voltage-gated channel subfamily KQT member 1 (Homo sapiens), P51787 | CHO-K1 KCNQ1, thallium flux FluxOR fluorescence; active compounds read high | B-score at 10 µM | hit rate 0.35% among 310,000;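 active = fluorescence ratio B-score, a plate-corrected score, at least three library SD, with initial intensity B-score within 5 SD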
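Doses: Single concentration per compound, DMSO matched to controls | Test system: KCNQ1-transfected CHO-K1 cells | Timing: 90 min dye loading and 20 min compound exposure, both at room temperature | Measured by: Kinetic FluxOR thallium fluorescence, 10-s 1-Hz baseline, 110-s post-stimulus read | Medium: Assay buffer with matched DMSO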
hERG rescue: hERG rescue from dofetilide block, primary screen, cell-based, CHO-hERG, FluxOR thallium flux, dofetilide IC70; Voltage-gated inwardly rectifying potassium channel KCNH2 (Homo sapiens), Q12809; dofetilide IC70 present; activation (rescue from dofetilide block), less the hit threshold, % at 10 µM; hit rate 0.51% among 310,000; AID 1511, 2009;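 active = activation above the mean of controls blocked by dofetilide plus 5 SD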;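 also: thallium influx through hERG after potassium depolarization seen as dye fluorescence rise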
KCNQ1 block: inhibitors of human KCNQ1 channel, primary screen, cell-based, thallium flux, high-throughput. Potassium voltage-gated channel subfamily KQT member 1 (Homo sapiens), P51787. CHO-K1 KCNQ1, FluxOR thallium flux fluorescence; active compounds read high. B-score at 10 µM. hit rate 1.3% among 310,000;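 active = compounds whose thallium flux B-score, printed positive for inhibition, exceeds three library SD while starting fluorescence stays within three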;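 also: channel opened by potassium depolarization with thallium stimulus after 20 min compound exposure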
KCNK9 block conf: KCNK9 potassium channel inhibitors, confirmation, HEK293 cells, thallium flux, duplicate; inhibition, % at 10 µM; hit rate 43% among 4,900; shares compounds with KCNK9 inh; FluxOR thallium flux fluorescence; AID 492992, 2010;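 active = thallium signal inhibited by more than 5 SD of the compound-free buffer control wells, on both duplicate plates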;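 also: 0% = assay buffer control wells without compound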
Kir2-1 spec: mouse Kir2.1 channel inhibition, confirmation, selectivity assay for KCNK9 modulator project, cell-based, HEK293, thallium flux | shares compounds with KCNK9 inh | Kir2.1 cells, FluxOR thallium flux fluorescence | inhibition, % at 10 µM | hit rate 4% among 4,900 | AID 492993, 2010;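 active = thallium signal drop more than 5 SD beyond the mean of the no-compound control wells, seen in both duplicate plates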;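 also: signal is fluorescence rise after thallium addition divided by baseline fluorescence; plate controls were assay buffer only for no effect and full block by chlorpromazine control for full effect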
KCNK9 uninduced: thallium flux in non-induced HEK293 cells, confirmation, counter-screen for KCNK9 inhibitor project, cell-based, second counter screen, non-induced KCNK9-HEK293; shares compounds with KCNK9 inh; FluxOR thallium flux; inhibition, % at 10 µM; hit rate 40% among 4,900; AID 492997, 2010;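 active = thallium signal drop beyond 5 SD of the untreated control mean, on both duplicate plates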;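 also: plate controls were buffer only IC0 wells for no effect and SID17386958 at its maximal inhibitory level for full effect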
* = called active by the depositor; i = inactive; · = no result shown; ! = repeats disagree. Shown are actives, neighbours in structure and some others; about 3.7% of the full set was active somewhere.

SMILES	KCNK3 inh	Kir21 block	KCNK9 inh	KCNQ1 act	hERG rescue	KCNQ1 block	KCNK9 block conf	Kir2-1 spec	KCNK9 uninduced
O=C(Nc1ccc(Nc2ccccc2)cc1)c1ccc(Cl)cc1	i	0.66	i	i	-2.4	i	·	·	·
Cc1ccc(OCCNC(=O)c2ccccc2N)cc1	i	-0.03	i	i	-3.5	i	·	·	·
Cn1ncc2c(N3CCC(Cc4ccccc4)CC3)ncnc21	i	0.61	i	i	-13.1	i	·	·	·
OC(COC(c1ccc(Cl)cc1)c1ccc(Cl)cc1)CN1CCc2ccccc2C1 (centres undefined)	i	-0.39	-15.7*	i	-22.9	i	57.5%*	i	38.0%*
Cc1oc(CC(C)C)cc1C(=O)Nc1cccc2ccccc12	i	0.92	-9.53*	i	-4.0	i	i	i	39.5%*
CC(C)(C)OC(=O)NCCCCCc1nnc(SCc2ccc(F)cc2)o1	i	-2.38	i	i	-9.3	i	·	·	·
CCC(C)N(C(=O)CSc1nnc(-c2ccco2)n1C)C1CCS(=O)(=O)C1 (centres undefined)	i	1.49	i	i	-6.4	i	·	·	·
Clc1ccc(/C=N/NC(=Nc2ccccc2)c2ccccn2)c(Cl)c1	i	-0.61	i	i	-7.5	i	i	i	i
CN(c1ccccc1)c1nc2ccsc2c(=O)s1	i	-0.56	i	i	-0.7	i	i	i	i
Cc1cc(C)c2nc(Cl)c(CN(Cc3ccco3)C(=O)Nc3ccccc3C)cc2c1	i	-0.04	i	i	-9.4	i	i	i	i
O=C(NCC1COc2ccccc2O1)c1cccc(S(=O)(=O)N2CCOCC2)c1 (centres undefined)	i	·	·	·	·	·	·	·	·
CCCCSc1cnn(-c2ccccc2)c(=O)c1SCCCC	i	0.02	-9.88*	i	-6.6	6*	51.5%*	i	47.5%*
CC(C)(C)n1nnnc1C(c1ccncc1)N(Cc1ccccc1)Cc1ccco1 (centres undefined)	i	-1.52	i	i	-12.6	i	·	·	·
Cc1cc(=O)n(CC(=O)NCCN2CCOCC2)c2c1c(C)nn2-c1ccccc1	i	1.1	i	i	-7.6	i	·	·	·
Cc1ccc(Cl)cc1N1CCN(C(c2cccnc2)c2nnnn2C2CCCCC2)CC1 (centres undefined)	-11*	0.02	-12.7*	i	-7.0	i	37.0%*	i	44.0%*
CN1/C(=C/c2cccc[n+]2CCO)Sc2ccccc21	i	0.44	i	i	-4.1	i	·	·	·
CCC(C)Sc1ccc(-c2nc3ccccn3c2NCc2ccccc2)cc1OC (centres undefined)	i	·	·	·	·	·	·	·	·
CCOC(=O)C1CCN(Cc2cc(C(C)(C)C)c(O)c(C(C)(C)C)c2)CC1	i	-1.09	i	i	-11.1	i	i	i	i
COC(=O)c1cc(NC(=O)CN(c2ccccc2OC)S(=O)(=O)c2ccccc2)ccc1Cl	i	-1.7	-14.9*	i	-7.2	i	64.5%*	i	i
COc1cc(NS(=O)(=O)c2ccc(NC(=S)Nc3ccccc3)cc2)nc(OC)n1	i	-0.09	i	i	-1.5	i	·	·	·
Cc1ccc(NC(=O)CSc2ccccc2NC(=O)c2ccccc2Cl)cc1Cl	i	0.16	-9.73*	i	-8.8	i	55.5%*	i	i
COc1cc(-c2nc(-c3ccccc3)c(-c3cccs3)[nH]2)cc(OC)c1O	i	-0.58	-10.4*	i	-20.6	i	51.0%*	i	i
CCOC(=O)CSc1nc(C2CC2)cc(-c2ccc(Cl)cc2)c1C#N	i	-2.15	-9.47*	i	-3.5	i	53.5%*	i	i
C=CC[n+]1c(-c2ccc(Cl)cc2Cl)csc1Nc1c(C)n(C)n(-c2ccccc2)c1=O	i	-0.54	i	i	-19.7	i	i	i	i
CCOc1ccccc1NC(=O)c1cc(CC(C)C)oc1C	i	-0.33	-17.7*	i	-12.7	i	62.5%*	i	43.0%*
SMILES	KCNK3 inh	Kir21 block	KCNK9 inh	KCNQ1 act	hERG rescue	KCNQ1 block	KCNK9 block conf	Kir2-1 spec	KCNK9 uninduced
Cc1ccc(C)c2nc3sc(C(=O)N4CCOCC4)c(N)c3cc12	i	-1.73	i	i	-16.4	i	·	·	·
COc1cc(NC(=O)CC(C)S(=O)(=O)c2ccc3c(c2)NC(=O)CO3)cc(OC)c1OC (centres undefined)	i	0.03	i	i	-3.3	i	·	·	·
Cc1cc(OCc2ccc(F)cc2)nc(-c2ccccc2O)n1	i	-0.28	-10.2*	i	-3.6	i	66.5%*	i	37.0%*
CCOc1ccccc1NC(=O)C1CCN(S(C)(=O)=O)CC1	i	1.3	i	i	-1.7	i	·	·	·
O=C(O)CCCNc1ccc([N+](=O)[O-])c(NCCCC(=O)O)n1	i	0.97	i	i	-3.4	i	·	·	·
CC1(C)CC(C(CCN(Cc2ccccc2)C(=O)c2ccco2)c2ccc(F)cc2)CCO1 (centres undefined)	i	1.37	-10.4*	i	-13.1	i	67.0%*	i	49.5%*
Brc1cccc(CNCc2cccs2)c1	i	-0.5	i	i	-4.8	i	·	·	·
O=C(c1cc(S(=O)(=O)N2CCOCC2)ccc1Cl)N1CCC(Cc2ccccc2)CC1	i	1.11	i	i	-7.8	i	·	·	·
CCOC(=O)c1cnc2c(C(F)(F)F)cccc2c1NCCCN1CCOCC1	i	0.18	i	i	-9.0	i	·	·	·
CC1(c2ccccc2)NC(=O)N(CC(=O)Nc2ccc3c(c2)OCO3)C1=O (centres undefined)	i	0.21	i	i	-10.0	i	·	·	·
COc1ccccc1C(=O)NCCC(=O)NCCCSc1ccccc1	i	-1.06	i	i	-12.3	i	·	·	·
